ChEMBL document CHEMBL6134784, “Furoxan-piplartine hybrids as effective NO donors and ROS inducers in PC3 cancer cells: design, synthesis, and biological evaluation” (RSC Med Chem, 2024)
Calls of active or inactive are those of the source. No cut-off for these calls is given here.

What was measured:
PC-3 [1] = assay: Induction of morphological changes in human PC-3 cells assessed as loss of adhesion at 0.24 uM measured after 24 hrs by phase contrast microscopy; format: functional, cell-based
Summary of the method: (§1)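 PC3 cells were seeded at 1×10^5 per well in 6-well plates and treated after 24 h, with or without 1 mM N-acetyl-L-cysteine. The same observation field was imaged by phase contrast microscopy at 1, 2, 3, 4 and 24 h. DMSO vehicle served as control.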

PC-3 [2] = assay: Induction of apoptosis in human PC-3 cells assessed as viable cells at 0.24 uM measured after 6 hrs by Alexa Fluor 488-annexin V/propidium iodide staining based flow cytometry (reference value: 89.37%); format: functional; conditions: read-out: Activity
PC-3 [3] = assay: Cytotoxicity against human PC-3 cells assessed as reduction in cell viability at 0.24 uM measured after 24 hrs by SRB assay; format: functional, cell-based
Summary of the method: (§2)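 SRB assay: PC3 seeded 1×10^4 per well, after 24 h exposed 24 h at 37 °C, 5% CO2 with or without 1 mM N-acetyl-L-cysteine; vehicle 0.1% DMSO. Fixed with 15% TCA at 4 °C for 1 h, dried, stained 0.4% sulforhodamine B, dye solubilized in 10 mM Tris, absorbance 540 nm; ANOVA/Tukey.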

PC-3 [4] = assay: Induction of morphological changes in human PC-3 cells assessed as reduction in cell density at 0.24 uM measured after 24 hrs in presence of antioxidant N-acetyl-L-cysteine by phase contrast microscopy; format: functional, cell-based; summary of the method: as §1
PC-3 [5] = assay: Cytotoxicity against human PC-3 cells assessed as reduction in cell viability at 0.24 uM measured after 24 hrs in presence of antioxidant N-acetyl-L-cysteine by SRB assay; format: functional, cell-based; summary of the method: as §2
PC-3 [6] = assay: Induction of apoptosis in human PC-3 cells assessed as necrotic cells at 0.24 uM measured after 6 hrs by Alexa Fluor 488-annexin V/propidium iodide staining based flow cytometry (reference value: 1.28%); format: functional
PC-3 [7] = assay: Induction of apoptosis in human PC-3 cells assessed as late apoptotic cells at 0.24 uM measured after 6 hrs by Alexa Fluor 488-annexin V/propidium iodide staining based flow cytometry (reference value: 3.37%); format: functional
PC-3 [8] = assay: Cell cycle arrest in human PC-3 cells assessed as down regulation of CCND1 gene expression at 0.24 uM measured after 3 hrs by qPCR analysis; format: functional, cell-based
Summary of the method: (§3)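 Seeded 1×10^5 cells per well in 6-well plates; PC3 treated 3 h. Total RNA extracted, qPCR; each target normalized to reference gene (β-actin) by efficiency-corrected ΔΔCt (Pfaffl) against a control calibrator sample, efficiencies from amplification profiles. Mean ± SEM of four independent experiments.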

PC-3 [9] = assay: Induction of ROS generation in human PC-3 cells at 0.24 uM measured after 30 mins by CellROX reagent based flow cytometry; format: functional, cell-based
Summary of the method: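 PC3 seeded 1×10^5 per well in 6-well plates, after 24 h treated together with CellROX green (5 μM final) for 30 min at 37 °C; 0.1% DMSO negative control, 1 mM H2O2 positive control. Cells collected and CellROX-positive fraction measured by flow cytometry.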

PC-3 [10] = assay: Cell cycle arrest in human PC-3 cells assessed as up regulation of CDKN1A gene expression at 0.24 uM measured after 3 hrs by qPCR analysis; format: functional, cell-based
PC-3 [11] = assay: Induction of apoptosis in human PC-3 cells assessed as early apoptotic cells at 0.24 uM measured after 6 hrs by Alexa Fluor 488-annexin V/propidium iodide staining based flow cytometry (reference value: 6%); format: functional
PC-3 [12] = assay: Cell cycle arrest in human PC-3 cells assessed as increase in cell accumulation at sub-G1 phase at 0.24 uM measured after 3 hrs in presence of antioxidant N-acetyl-L-cysteine by propidium iodide staining based flow cytometry; format: functional
Summary of the method: (§4)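 PC3 cells seeded 1×10^5 per well in 6-well plates, exposed 3 h, with or without 1 mM N-acetyl-L-cysteine pretreatment; vehicle 0.1% DMSO. Harvested with trypsin-EDTA, fixed in 75% ethanol in PBS at 4 °C for 30 min, stained 1 h with RNase (1.5 mg mL^-1) and propidium iodide (90 μg mL^-1); DNA content by flow cytometry. Phase fractions compared with control by ANOVA/Tukey.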

PC-3 [13] = assay: Cytotoxicity against human PC-3 cells assessed as reduction in cell viability at 0.05 uM measured after 24 hrs in presence of antioxidant N-acetyl-L-cysteine by SRB assay; format: functional, cell-based; summary of the method: as §2
PC-3 [14] = assay: Induction of morphological changes in human PC-3 cells assessed as reduction in cell density at 0.05 uM measured after 24 hrs in presence of antioxidant N-acetyl-L-cysteine by phase contrast microscopy; format: functional, cell-based; summary of the method: as §1
PC-3 [15] = assay: Induction of morphological changes in human PC-3 cells assessed as reduction in cell density at 0.05 uM measured after 24 hrs by phase contrast microscopy; format: functional, cell-based; summary of the method: as §1
PC-3 [16] = assay: Induction of ROS generation in human PC-3 cells at 0.05 uM measured after 30 mins by CellROX reagent based confocal microscopy; format: functional, cell-based
Summary of the method: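 Confocal ROS imaging of PC3: cells loaded with 2.5 μM CellROX green plus 0.5 μM MitoTracker Red for 30 min at 37 °C, washed three times in PBS, imaged immediately; DMSO vehicle and H2O2 controls.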

PC-3 [17] = assay: Induction of morphological changes in human PC-3 cells assessed as loss of adhesion at 0.05 uM measured after 24 hrs by phase contrast microscopy; format: functional, cell-based; summary of the method: as §1
PC-3 [18] = assay: Induction of mitochondrial membrane potential loss in human PC-3 cells at 0.05 uM measured after 30 mins by MitoTracker Red based confocal microscopy; format: functional, cell-based
Summary of the method: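 Confocal imaging of PC3 cells loaded with CellROX Green (2.5 μM) and MitoTracker Red (0.5 μM) for 30 min at 37 °C, then three PBS washes and immediate capture. The MitoTracker dye stains intact mitochondria and diffuses out when membrane potential drops. Vehicle 0.1% DMSO served as negative control and 1 mM H2O2 as positive control.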

PC-3 [19] = assay: Cell cycle arrest in human PC-3 cells assessed as increase in cell accumulation at G2/M phase at 0.05 uM measured after 3 hrs by propidium iodide staining based flow cytometry; format: functional; summary of the method: as §4
PC-3 [20] = assay: Induction of apoptosis in human PC-3 cells assessed as effect on BCL2 gene expression at 0.05 uM measured after 3 hrs by qPCR analysis; format: functional, cell-based; summary of the method: as §3

Row | Structure (SMILES) | Activity (PC-3 [1]) | viability at 0.24 µM (PC-3 [2]) | Activity (PC-3 [3]) | Activity (PC-3 [4]) | Activity (PC-3 [5]) | Activity (PC-3 [6]) | Activity (PC-3 [7]) | Activity (PC-3 [8]) | Activity (PC-3 [9]) | Activity (PC-3 [10]) | Activity (PC-3 [11]) | Activity (PC-3 [12]) | Activity (PC-3 [13]) | Activity (PC-3 [14]) | Activity (PC-3 [15]) | Activity (PC-3 [16]) | Activity (PC-3 [17]) | Activity (PC-3 [18]) | Activity (PC-3 [19]) | Activity (PC-3 [20])
1 | COc1cc(/C=C/C(=O)N2CCC=CC2=O)cc(OC)c1OCCCOc1no[n+]([O-])c1S(=O)(=O)c1ccccc1 | Active; Partial Loss Of Adhesion Observed | 48.6% | Active | inactive | inactive | 0.81% | 43.61% | Active | Active | Active | 9.17% | inactive | – | – | – | – | – | – | – | –
2 | COc1cc(/C=C/C(=O)N2CCC=CC2=O)cc(OC)c1OCCCCCCCCCCCCOc1no[n+]([O-])c1S(=O)(=O)c1ccccc1 | – | – | – | – | – | – | – | – | – | – | – | – | inactive | inactive | Active | Active | Active; Partial Loss Of Adhesion Observed | Active | Active | inactive
